These results are taken from ChEMBL document CHEMBL1681647, “Targeting bacterial biofilms: design of a terpenoid-like library as non-toxic anti-biofilm compounds” (Bioorg Med Chem Lett, 2011).

The structures appear in SMILES notation. Active and inactive are the calls of the source. The rule behind the calls is not given here.

The test system of assay [1] is Pseudoalteromonas sp. D41. Kind of assay: Antibiofilm activity in Pseudoalteromonas sp. D41 assessed as bacterial adhesion at 500 uM after 15 mins using DAPI staining by micro-plate fluorescence reader. The assay is classed as functional. As to conditions: in the assay text read “15 h” for “15 mins”. The method, boiled down: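 Single-concentration screen at 500 in triplicate. D41 was grown in VNSS at 20 °C to stationary phase, then resuspended in artificial sea water at OD600 0.2–0.4. Incubation was 15 h at 20 °C with an ASW adhesion control. Wells were NaCl-washed and fixed in 2% formaldehyde for 90 min at 4 °C, then DAPI-stained. Fluorescence of the ethanol-solubilized dye was read at 380 nm excitation and 495 nm emission.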

For assay [2], the system named is Pseudoalteromonas sp. D41. Kind of assay: Antibacterial activity against Pseudoalteromonas sp. D41 assessed as inhibition of bacterial growth up to 100 uM. The class given is functional. The procedure, abridged: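 Growth assay with D41 grown in VNSS at 20 °C, shaken at 120 rpm and sampled in exponential phase, then subcultured at OD600 0.1. Compound was added at concentrations from 1 to 100 in triplicate, with a growth control and a solvent (DMSO or methanol) control. Plates were shaken at 120 rpm at 20 °C and OD600 was read hourly.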

The subject of assay [3] is Pseudoalteromonas sp. D41. Kind of assay: Antibiofilm activity in Pseudoalteromonas sp. D41 assessed as bacterial adhesion after 15 h using DAPI staining by micro-plate fluorescence reader. The following applies: Pseudoalteromonas sp. D41, 15 h.
Assay [4] relates to Pseudoalteromonas sp. D41. Description: Antibiofilm activity in Pseudoalteromonas sp. D41 assessed as bacterial adhesion at 500 uM after 15 h using DAPI staining by micro-plate fluorescence reader.

For the compound `COc1cc(-n2cc(COC/C=C(\C)CC/C=C(\C)CCC=C(C)C)nn2)cc(OC)c1OC`, the Activity in assay [1] turned out to be 50%.
On the same count and under the same terms, the same measure for `CC(C)=CCC/C(C)=C/CC/C(C)=C/COCc1cn(-c2ccc(C(=O)O)cc2)nn1`: more than 90%; for `COc1ccc(-c2cn(C/C=C(\C)CCC=C(C)C)nn2)cc1`: 3%.
Take `COc1cccc(-n2cc(COC/C=C(\C)CCC=C(C)C)nn2)c1`: the inhibition result in assay [2] is “inactive”. Besides, in assay [3], the EC50 (as a rule, the concentration giving half of the maximal effect) came to 103 µM. The Activity in assay [1] is on record as 19%.
For `COc1ccc(-c2cn(C/C=C(\C)CC/C=C(\C)CCC=C(C)C)nn2)cc1`, the Activity in assay [1] stood at 46%.
`CC(C)=CCC/C(C)=C/COCc1cn(-c2ccc(O)cc2)nn1`: the Activity in assay [1] is on record as more than 90%.
On the same count and under the same terms, the same measure for `CC(C)=CCC/C(C)=C/CC/C(C)=C/COCc1cn(-c2ccc(O)cc2)nn1`: 73%; for `CC(C)=CCC/C(C)=C/CC/C(C)=C/COCc1cn(-c2cccc(C(=O)O)c2)nn1`: more than 90%; for `COc1cc(OC)cc(-c2cn(C/C=C(\C)CCC=C(C)C)nn2)c1`: 90%.
The same measure, in the same setting: under `COc1ccccc1-n1cc(COC/C=C(\C)CC/C=C(\C)CCC=C(C)C)nn1` stands 35%.
As to `COc1ccc(-n2cc(COC/C=C(\C)CCC=C(C)C)nn2)cc1`, in assay [3], the EC50 amounted to 276 µM. For the same compound, the Activity in assay [1] is 20%.
The like results for `COc1cccc(-n2cc(COC/C=C(\C)CC/C=C(\C)CCC=C(C)C)nn2)c1` were, in that order, 198 µM and 25%.
The like results for `CC(C)=CC(=O)C/C(C)=C/CC/C(C)=C/CC/C(C)=C/CO` [ELEGANOLONE] were, in that order, 174 µM and 17%.
In the case of `CC(C)=CCC/C(C)=C/COCc1cn(-c2cccc(O)c2)nn1`, in assay [1], the Activity is recorded as 55%.
Same read-out and setting: the same measure for `COc1cc(-n2cc(COC/C=C(\C)CCC=C(C)C)nn2)cc(OC)c1OC`: 36%.
On the same count and under the same terms, under `COc1cc(OC)cc(-n2cc(COC/C=C(\C)CCC=C(C)C)nn2)c1` stands 76%.
As to `COc1cccc(-c2cn(C/C=C(\C)CC/C=C(\C)CCC=C(C)C)nn2)c1`, the Activity in assay [4] was 15%.
Regarding `COc1ccccc1-c1cn(C/C=C(\C)CCC=C(C)C)nn1`, the Activity in assay [1] came out at 90%.
As for `COc1ccccc1-n1cc(COC/C=C(\C)CCC=C(C)C)nn1`, the EC50 in assay [3] was 166 µM. For the same compound, the Activity in assay [1] was found to be 29%.
Consider `CC(C)=CCC/C(C)=C/COCc1cn(-c2ccc(C(=O)O)cc2)nn1`, for which the Activity in assay [1] was determined as 39%.
Same read-out and setting: under `CC(C)=CCC/C(C)=C/CC/C(C)=C/Cn1cc(-c2cccc(O)c2)nn1` stands 34%.
As for `COc1cc(OC)cc(-c2cn(C/C=C(\C)CC/C=C(\C)CCC=C(C)C)nn2)c1`, the EC50 in assay [3] was found to be 71 µM. Besides, the Activity in assay [1] is given as 0%.
Turning to `COc1cc(OC)cc(-n2cc(COC/C=C(\C)CC/C=C(\C)CCC=C(C)C)nn2)c1`, the Activity in assay [1] came out at 76%.
On to `COc1ccc(-n2cc(COC/C=C(\C)CC/C=C(\C)CCC=C(C)C)nn2)cc1`, for which, in assay [3], the concentration for a half-maximal effect (EC50) was 117 µM. Also, in assay [1], the Activity came to 24%.
In the case of `CC(C)=CCC/C(C)=C/COCc1cn(-c2cccc(C(=O)O)c2)nn1`, in assay [2], the inhibition entry was “inactive”. Besides, in assay [3], the EC50 worked out at 74 µM. For the same compound, the Activity in assay [1] worked out at 32%.
Turning to `COc1cccc(-c2cn(C/C=C(\C)CCC=C(C)C)nn2)c1`, in assay [1], the Activity is 90%.
For `CC(C)=CCC/C(C)=C/Cn1cc(-c2cccc(O)c2)nn1`, in assay [1], the Activity is reported as 30%.
The same measure, in the same setting: the same measure for `CC(C)=CCC/C(C)=C/CC/C(C)=C/COCc1cn(-c2cccc(O)c2)nn1`: more than 90%.
On to `CC(C)=C[C@@H](O)C/C(C)=C/CC/C(C)=C/CC/C(C)=C/CO` [ELEGANEDIOL], for which the concentration giving a half-maximal response (EC50) in assay [3] turned out to be 224 µM. Also, in assay [1], the Activity is 14%.
